Assay results from article PMC7194111 (Virology, 2020).
Like-named read-outs stand apart in the source and are kept apart here. Blank lines part the entries; values can stand above or below the molecule they belong to.

Assays:
[1] = system: ZIKV; assay: Anti-ZIKV assay; assay type: cell-based, Zika virus; conditions: for EC50: Zika virus
Summary of the method: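 Cells seeded at 2 × 10^5/well and pretreated 2 h with serial dilutions of test compound (DMSO stock diluted in medium). Infected with ZIKV (Asian strain KU963796) at MOI 0.1 for 2 h, then incubated to 48 hpi at 37 °C, 5% CO2 in DMEM. Cellular vRNA measured by SYBR Green qRT-PCR using the 2^-ΔΔCT method normalized to GAPDH. EC50 is the concentration reducing viral yield by 50%.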

[2] = Cytotoxicity measurement; assay type: cell-based; conditions: African green monkey, Vero cells
Summary of the method: (§1)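 Cells seeded at 6 × 10^3/well and exposed to a range of test compound concentrations (DMSO stock diluted in medium) for 48 h; controls received equal-volume DMSO. 10% CCK8 reagent added for 1 h, then absorbance read at 450 nm. CC50 taken as the concentration lowering viability by 50%.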

[3] = Cytotoxicity measurement; assay type: cell-based; conditions: human, Huh7 cells
Summary of the method: as §1

[4] = Cytotoxicity measurement; assay type: cell-based; conditions: human, A549 cells
Summary of the method: as §1

[5] = system: ZIKV; conditions: ref Adcock et al., 2017; cited from earlier work
[6] = system: ZIKV; assay: Time-of-addition assay; assay type: cell-based, Zika virus; conditions: 1 μM, added between -2 and 10 hpi, Vero cells, read at 48 hpi
[7] = system: ZIKV; assay: ZIKV strand specific RNA by qRT-PCR; assay type: cell-based; conditions: Zika virus, Vero
[8] = system: ZIKV; assay: Viral protein by western blotting and immunofluorescence in Vero cells; assay type: cell-based, Zika virus
Summary of the method: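 Vero cells infected with ZIKV at MOI 0.1 and treated with test compound or DMSO. At 48 hpi: fixed in 4% paraformaldehyde (15 min), permeabilized with 0.2% Triton X-100 (5 min), blocked in 5% BSA (30 min). Stained overnight at 4 °C with pan-flavivirus envelope mAb 4G2, then fluorescent secondary for 30 min at RT. Nuclei stained with DAPI; imaged by confocal microscopy.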

[9] = system: ZIKV; assay: Plaque forming assay; assay type: cell-based, Zika virus
Summary of the method: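 Supernatants from ZIKV-infected, compound-treated cultures were put on overnight Vero monolayers (2 × 10^5 cells/well) for 2 h at 37 °C. Inoculum replaced with plaque medium containing 1% methylcellulose. After 7 days, cells fixed and stained with 4% formaldehyde and 0.5% crystal violet.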

[10] = system: ZIKV; assay: Time-of-removal assay; assay type: cell-based, Zika virus
Summary of the method: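 ZIKV-infected Vero cells received 1 μM test compound or DMSO at 6 hpi, with vRNA sampled every 3 h up to 24 hpi. Alternatively, treatment started at 24 hpi, with sampling every 6 h for a further 12 h. vRNA by SYBR Green qRT-PCR normalized to GAPDH. E and NS5 protein by western blot of cell lysates (SDS-PAGE, PVDF, overnight primary antibody at 4 °C, ECL), with GAPDH detected.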

[11] = system: ZIKV; assay: Lethal ZIKV challenge in AG6 mice; assay type: in vivo
Summary of the method: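 AG6 mice aged 4–5 weeks (13–15 g, n = 6/group) were infected with 3.3 × 10^6 PFU ZIKV via footpad. Dosed intragastrically at 1, 5 or 10 mg/kg (DMSO stock in 0.5% carboxymethyl cellulose) or vehicle for 14 days. Survival and body weight tracked to 14 dpi. Retro-orbital blood at 1, 3, 7 dpi: vRNA copies by qRT-PCR against a standard curve. Brain/liver vRNA by RT-qPCR; H&E histology. One-way ANOVA with Dunnett's test.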

[12] = target: ZIKV NS5 RdRp (Zika virus, UniProt A0A024B7W1); assay: In vitro RNA polymerase assay; assay type: biochemical; conditions: recombinant ZIKV NS5, serial dilutions
Chain of ZIKV NS5 RdRp (A0A024B7W1 2521-3423 limits assumed): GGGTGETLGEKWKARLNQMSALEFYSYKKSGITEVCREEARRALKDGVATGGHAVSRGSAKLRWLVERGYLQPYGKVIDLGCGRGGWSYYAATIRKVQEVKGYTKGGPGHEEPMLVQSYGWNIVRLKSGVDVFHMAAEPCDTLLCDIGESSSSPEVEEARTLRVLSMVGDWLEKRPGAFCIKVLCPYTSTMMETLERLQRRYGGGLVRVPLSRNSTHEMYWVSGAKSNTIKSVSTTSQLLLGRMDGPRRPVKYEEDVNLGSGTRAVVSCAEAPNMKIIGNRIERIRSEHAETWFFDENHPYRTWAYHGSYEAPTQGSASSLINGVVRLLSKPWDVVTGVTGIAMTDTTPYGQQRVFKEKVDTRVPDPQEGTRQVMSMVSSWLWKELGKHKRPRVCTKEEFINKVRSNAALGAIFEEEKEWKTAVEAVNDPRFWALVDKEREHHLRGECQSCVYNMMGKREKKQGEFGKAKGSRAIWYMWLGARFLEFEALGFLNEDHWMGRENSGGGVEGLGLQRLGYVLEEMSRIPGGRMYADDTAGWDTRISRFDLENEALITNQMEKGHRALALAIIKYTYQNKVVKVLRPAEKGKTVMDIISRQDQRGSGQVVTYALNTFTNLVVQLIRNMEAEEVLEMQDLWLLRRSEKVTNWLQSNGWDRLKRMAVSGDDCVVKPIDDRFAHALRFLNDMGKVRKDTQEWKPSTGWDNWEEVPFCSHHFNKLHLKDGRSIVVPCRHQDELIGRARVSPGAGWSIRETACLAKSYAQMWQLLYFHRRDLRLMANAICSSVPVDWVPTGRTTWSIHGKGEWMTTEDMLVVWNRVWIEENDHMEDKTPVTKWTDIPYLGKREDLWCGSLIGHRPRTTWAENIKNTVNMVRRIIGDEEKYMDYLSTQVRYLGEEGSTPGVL

[13] = 1 μM added at 6 hpi, after 24 h of viral infection, western blot intensity

EC50 ([1]; A549): 46 nM
EC50 ([1]; Huh-7): 6 nM
EC50 ([1]; Vero): 22 nM
Structure (SMILES): Cc1c(-c2ccc(-c3ccccc3F)cc2)nc2ccc(F)cc2c1C(=O)O [Brequinar, reference compound]
SI (selectivity index) ([1]; A549 cells): >1086
SI (selectivity index) ([1]; Huh7 cells): >8333
SI (selectivity index) ([1]; Vero cells): >2272
CC50 at 48 h [2]: > 50000 nM
CC50 at 48 h [3]: > 50000 nM
CC50 at 48 h [4]: > 50000 nM
EC50 [5]: 80 nM

Structure (SMILES): O[C@H]1[C@H]2c3cc4c(cc3CN3CCC(=C[C@@H]1O)[C@H]23)OCO4 [Lycorine]
SI (selectivity index) ([1]; A549 cells): 19.5
SI (selectivity index) ([1]; Huh7 cells): 20
SI (selectivity index) ([1]; Vero cells): 54
EC50 ([1]; A549): 220 nM
EC50 ([1]; Huh-7): 220 nM
EC50 ([1]; Vero): 390 nM
vRNA and viral progeny particle load, time-of-addition [6]: strongest ability to decrease the vRNA and viral progeny particle load
inhibition at 1 µM ([7]; read-out: Inhibition of negative-sense vRNA synthesis): ~95%
inhibition at 1 µM ([7]; read-out: Inhibition of positive-sense vRNA synthesis): ~93%
CC50 at 48 h [2]: 21000 nM
ZIKV protein (western blotting) ([8]; 0.01 to 10 μM): dose-dependent reduction in the ZIKV protein
ZIKV envelope biosynthesis (immunofluorescence) ([8]; 48 hpi): significantly reduced
CC50 at 48 h [3]: 4400 nM
Inhibition of plaque formation ([9]; 0.5 μM): partially
Inhibition of plaque formation ([9]; 5 μM): completely
vRNA synthesis ([10]; 1 μM added at 6 hpi, Vero cells, monitored up to 24 hpi): fully abrogated vRNA synthesis
NS5 protein reduction [10, 13]: 89%
Virus E protein reduction [10, 13]: 52%
Viral E and NS5 protein reduction ([10]; 1 μM added at 24 hpi): no significant difference
vRNA ([10]; 1 μM added at 24 hpi, monitored for additional 12 h): no effect on vRNA
CC50 at 48 h [4]: 4290 nM
Brain histopathology (H&E) ([11]; 1 mg/kg): brain tissue lesions were similar to those in the ZIKV group
Liver histopathology (H&E) ([11]; 1 mg/kg): inflammatory response of the cells was obvious
Reduction of vRNA of brain tissue ([11]; 1 mg/kg): not significant difference
Reduction of vRNA of liver ([11]; 1 mg/kg): not significant difference
Survival rate ([11]; 1 mg/kg intragastric, 14 days): 33%
Brain histopathology (H&E) ([11]; 5 mg/kg): significantly reduced the ZIKV-induced inflammatory response
Reduction of vRNA of brain tissue ([11]; 5 mg/kg): about one order of magnitude
Reduction of vRNA of liver ([11]; 5 mg/kg): about one and half order of magnitude, respectively
Survival rate ([11]; 5 mg/kg intragastric, 14 days): 66%
Brain histopathology (H&E) ([11]; 10 mg/kg): significantly reduced the ZIKV-induced inflammatory response
Reduction of vRNA of brain tissue ([11]; 10 mg/kg): about three orders of magnitude
Survival (protection against ZIKV infection-induced death) ([11]; 10 mg/kg intragastric, 14 days, ZIKV group 100% mortality): 83%
Liver histopathology (H&E) ([11]; 10 mg/kg, compared to 5 mg/kg group): significantly reduced liver damage
vRNA levels in blood versus ZIKV group ([11]; 1, 3 and 7 dpi): one order of magnitude lower
Body weight changes ([11]; weight loss from 5 dpi, 0 to 14 dpi): recovered until 9 or 10 dpi
RdRp activity [12]: directly inhibited RdRp activity in a dose-dependent manner
